Screening results: PubChem BioAssay, Johns Hopkins Ion Channel Center
Sampled rows, rich in hits. Any-hit rate of the full collection: about 2.9%.
TRPC4 block = inhibitors of mouse TRPC4 channel; Q9QUQ5; HEK293 TRPC4beta/mu-opioid, DAMGO-evoked Fluo4 calcium flux; active compounds read low; B-score at 10 µM; 300,000 compounds, 0.39% hits; AID 2247;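 active means B-score over 3 SD under the library average, no early fluorescence shift, positive overall ratio signal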
Target sequence (Q9QUQ5 whole entry, looked up): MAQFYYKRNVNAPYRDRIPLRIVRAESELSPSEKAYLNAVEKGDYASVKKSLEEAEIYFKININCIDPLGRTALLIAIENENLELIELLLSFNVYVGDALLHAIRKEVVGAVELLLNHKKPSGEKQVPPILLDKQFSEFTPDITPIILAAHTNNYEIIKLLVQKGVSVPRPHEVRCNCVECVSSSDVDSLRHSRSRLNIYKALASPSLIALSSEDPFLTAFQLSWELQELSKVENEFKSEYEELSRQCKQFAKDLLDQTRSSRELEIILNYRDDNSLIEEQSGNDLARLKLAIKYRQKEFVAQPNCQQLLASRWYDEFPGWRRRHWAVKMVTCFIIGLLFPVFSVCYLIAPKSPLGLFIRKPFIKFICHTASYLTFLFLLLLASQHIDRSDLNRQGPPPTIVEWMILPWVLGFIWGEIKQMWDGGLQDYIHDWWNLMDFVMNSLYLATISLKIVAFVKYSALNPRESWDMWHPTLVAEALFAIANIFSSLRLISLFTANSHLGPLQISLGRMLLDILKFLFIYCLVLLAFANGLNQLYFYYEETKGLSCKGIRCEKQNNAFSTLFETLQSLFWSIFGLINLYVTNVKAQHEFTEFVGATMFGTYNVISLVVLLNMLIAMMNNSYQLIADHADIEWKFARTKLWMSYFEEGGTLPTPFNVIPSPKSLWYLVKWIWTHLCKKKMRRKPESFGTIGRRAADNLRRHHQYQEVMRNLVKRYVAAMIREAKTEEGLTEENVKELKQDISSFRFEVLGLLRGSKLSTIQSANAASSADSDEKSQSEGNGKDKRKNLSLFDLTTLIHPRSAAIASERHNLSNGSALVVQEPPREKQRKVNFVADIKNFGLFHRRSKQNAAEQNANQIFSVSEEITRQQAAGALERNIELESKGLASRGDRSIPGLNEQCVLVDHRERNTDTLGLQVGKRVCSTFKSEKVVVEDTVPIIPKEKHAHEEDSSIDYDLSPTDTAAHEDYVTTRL
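Material: HEK293 cells with stable TRPC4beta plus mu-opioid receptor expression; probe or stimulus: DAMGO in two steps, submaximal then maximal; technique: Fluo4 calcium fluorescence by kinetic imaging, 5 s 1 Hz baseline; measure: integrated fluorescence ratio relative to baseline, converted to per-well B score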
Kir21 inh = blocks the mouse Kir2.1 inward-rectifier potassium channel. P35561. HEK293-Kir2.1, FluxOR thallium flux fluorescence; active compounds read low. B-score at 10 µM. 310,000 compounds, 0.85% hits;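 active means fluorescence ratio B-score at or below minus 3 SD of library scores, with starting-brightness B-score within 2 SD, cut at about -4.2 in these data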;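 further: channel flux triggered by added potassium and thallium sulfate stimulus; B-score of peak minus minimum fluorescence over baseline after thallium stimulus; more negative B-score means stronger Kir2.1 block with less thallium influx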
TRPC6 inh = blocks the mouse TRPC6 cation channel; 310,000 compounds, 1.1% hits; HEK293-TRPC6, membrane potential dye, ACh-evoked depolarization; active compounds read low; B-score at 10 µM;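 active means B-score under library mean minus 3 SD, initial fluorescence not abnormally high, positive integrated signal ratio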;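 further: B-score derived from integrated fluorescence ratio over the kinetic read; more negative B-score means stronger inhibition of depolarization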
TRPC4 PAM = allosteric potentiators of mouse TRPC4 channel; Q9QUQ5; HEK293 TRPC4beta/mu-opioid, DAMGO EC20, Fluo-4 Ca2+ flux; active compounds read high; B-score at 10 µM; 310,000 compounds, 0.42% hits; AID 2227;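 active means B-score of calcium response area above 5 SD of library B-scores, with initial fluorescence ratio within 5 SD of library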
TRPC6 act = activators of mouse TRPC6 channel | Q61143 | HEK293-TRPC6 membrane potential dye fluorescence; active compounds read high | B-score at 10 µM | 310,000 compounds, 0.13% hits | AID 2550;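 active means B-score of the integrated fluorescence ratio above library mean plus 3 SD, and starting fluorescence ratio within library mean plus 5 SD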;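 further: higher score means more depolarization so channel activation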
TRPC4 act = activators of mouse TRPC4 channel; B-score at 10 µM; HEK293 TRPC4beta/mu-opioid, Fluo4 calcium fluorescence; active compounds read high; AID 2237; Q9QUQ5; 310,000 compounds, 0.49% hits;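 active means B-score above 5 SD of library B-scores, and initial fluorescence ratio not above library mean plus 5 SD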;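 further: positive B-score marks a calcium rise read as TRPC4 activation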
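Assay system: HEK293 stable line with TRPC4beta plus mu-opioid receptor; schedule: 45 min room-temperature Fluo4 loading, 110 s read; technique: kinetic Fluo4 calcium fluorescence; evaluation: integrated baseline-normalised fluorescence ratio, converted to per-well B score; controls: buffer (low) and maximal DAMGO (high)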
Of the large screens only hits and unclear results are named; the others gave an inactive call.

CC(=O)c1cccc(CN2CCc3ccc(NC(=O)C4CCCO4)cc3C2)c1 (configuration not stated)	none
COc1ccccc1CNCc1cc(OC)c(OC)cc1OC	none
COc1ccc(OCC(=O)N/N=C/c2ccc(O[C@@H]3O[C@H](CO)[C@@H](O)[C@H](O)[C@H]3O)cc2)cc1	none
CC(C)(C)OC(=O)NCCc1nnc(SCC(=O)c2ccc(Cl)cc2)o1	none
CC(C)C[C@H]1CN=C(Nc2ccccc2)N1CCCC1CCCC1	Kir21 inh -4.6
CC(C)(C)c1ccc(C(=O)NC(=S)NNC(=O)c2cccs2)cc1	TRPC4 act 339
CN1CCN(c2ccc(Cl)cc2NC(=O)CC2OC(=O)c3ccccc32)CC1 (configuration not stated)	TRPC4 PAM 23
CC(C)(CO)NCc1c(OCc2ccc(Cl)cc2)ccc2ccccc12	TRPC6 inh -6.7
COc1ccc(NC(=O)CSc2c3c(nc4ccccc24)CCC3)c(OC)c1	Kir21 inh -10.5
Nc1ccc(Oc2ccccc2-c2ccccc2)cc1	TRPC4 PAM 14
CC(C)COc1ccc(-c2nn(-c3ccccc3)cc2CO)cc1	TRPC4 PAM 10
Cc1cccc(CN2CCC(C(=O)Nc3cccc(-c4cccc(F)c4)c3)CC2)n1	Kir21 inh -5.07
CC(C)CN(CCCNC(=O)CC1Oc2ccccc2NC1=O)CC(C)C (configuration not stated)	none
CCOc1ccc(N2C(=O)CC(N3CCN(C4CCc5ccccc5C4)CC3)C2=O)cc1 (configuration not stated)	TRPC4 PAM 14
CCCCn1c(SCC(=O)OCC)nc2c(sc(=S)n2-c2ccccc2OC)c1=O	TRPC4 block -6
COc1ccc(CCNc2ncnc3sc(C)cc23)cc1OC	Kir21 inh -6.2
CC(Sc1nc2ccccc2s1)C(=O)NC1CCCc2ccccc21 (configuration not stated)	Kir21 inh -5.8
Oc1ccccc1CN1CCN(C(O)(c2ccccc2)c2ccccc2)CC1	Kir21 inh -7.3
COC(=O)c1cnc(Oc2c(Cl)cc(N)cc2Cl)cc1C(F)(F)F	TRPC4 PAM 22
CNCC(=O)Nc1ccc(Cl)c(C(F)(F)F)c1	TRPC4 PAM 28
CC(=O)C[C@H]1c2ccccc2S(=O)(=O)N1C1CCCC1	Kir21 inh -4.75 (no result: TRPC4 block)
COc1ccc(Cl)cc1C(=O)NCCN(C)C	TRPC4 PAM 28
CCCCN(CC)CCCNC(=O)Cn1nc(Cc2cccnc2)c2ccccc2c1=O	TRPC4 act 134
C=CCn1c(COc2ccccc2)nnc1SCc1ccc(C#N)cc1	Kir21 inh -11
COc1ccc(NC(=O)/C(C#N)=C/c2ccc[nH]2)c(OC)c1	none
Cc1ccc(C(C)C)c(OCCCN(C)Cc2ccccc2)c1	Kir21 inh -11.1
CC1(C)[C@@H](O)CC[C@]2(C)C3C(O)C=C4[C@H]5C[C@@](C)(C(=O)O)CC[C@]5(C)CC[C@]4(C)[C@]3(C)CC[C@@H]12 (some centres not stated)	TRPC4 block -6, TRPC4 act 210
CC1(C)C(=O)CC[C@]2(C)C3C(=O)C=C4[C@H]5C[C@@](C)(C(=O)O)CC[C@]5(C)CC[C@]4(C)[C@]3(C)CC[C@@H]12 (some centres not stated)	none
O=C1/C(=C/c2ccccc2)SC(=S)N1CC(=O)N1CCCCC1c1cccnc1 (configuration not stated)	none
N#Cc1nc(COc2ccccc2)oc1N1CCCCC1	none
Cc1cc(S(=O)(=O)N2CCN=C2c2ccccc2)ccc1F	Kir21 inh -4.7
CCOC(=O)c1cc(C)sc1NC(=O)CSc1nccn1C	none
Cc1csc(/C(=N/OC(=O)c2ccco2)C(N)=O)n1	TRPC4 PAM 10
COc1ccc(CNCC(O)(c2ccc(Cl)cc2)c2ccc(Cl)cc2)cc1	none
O=C1/C(=C\c2ccc(O)c(O)c2)C(c2ccccc2)=NN1c1ccccc1	none
FC(F)(F)c1cnc(N2CCCN(C(=S)Nc3ccccc3)CC2)c(Cl)c1	TRPC4 act 159
Oc1cccc(CCC2CCCCN2Cc2cn[nH]c2-c2ccc3c(c2)OCO3)c1 (configuration not stated)	TRPC4 act 43
Cc1ccc(-n2nc(C(N)=O)nc2-c2ccccc2)cc1	none
COc1ccc(-n2c(CN3CCC(C(N)=O)CC3)nc3ccc([N+](=O)[O-])cc3c2=O)c(OC)c1	none
Cc1cccc(Cc2c(C)nc3c(C(=O)NCc4ccco4)cnn3c2C)c1	TRPC4 PAM 97
CCSC(C)CC1C/C(=N/O)c2c(CC)noc2C1 (configuration not stated)	none
CN(C)C(CNC(=O)c1ccc2c(c1)S(=O)(=O)c1ccccc1C2=O)c1ccco1 (configuration not stated)	TRPC4 block -8, TRPC4 act 120
Cc1cc(NC(=O)C2C3C(=O)N(Cc4ccc(Cl)cc4)C(C(=O)NC4CCCCC4)C34C=CC2(C)O4)no1 (configuration not stated)	none
O=S(=O)(Nc1ccc(N2CCOCC2)cc1)c1ccc(F)cc1F	none
NC(=O)CCCn1c(C(=O)c2ccc(Cl)cc2)c2ccc(C(F)(F)F)cc2[n+]1[O-]	none
CCC(=O)c1ccc(OCC(=O)Nc2cc(S(=O)(=O)N3CCCCC3)ccc2N2CCN(CC)CC2)cc1	none
Nc1nc(Cl)cc(N2CCC(c3cc(-c4ccc(Cl)cc4)n[nH]3)CC2)n1	none
N=c1c(S(=O)(=O)c2ccc(Cl)cc2)cc2c(=O)n3ccccc3nc2n1CCN1CCOCC1	none
COc1ccc(C(=O)NC(=S)NNC(=O)c2c(-c3ccccc3)noc2C)cc1OC	TRPC4 act 85
O=C(Nc1ccc(Cl)cc1)ON=C1CCCC1	none
CCN(CC)CCNC(=O)C(C)c1nn(CC)c(=O)c2ccccc12 (configuration not stated)	none
CN1CCN(Cc2nc3c(c(=O)[nH]c(=O)n3C)n2Cc2c(F)cccc2Cl)CC1	TRPC4 PAM 20, TRPC4 act 80
COc1ccc(-c2nn(-c3ccccc3C)cc2CNCc2cccnc2)cc1F	TRPC4 act 178
CCCCCCSc1nsc(NC(C)=O)n1	none
CCN1CCN(c2ccc(S(=O)(=O)N3CCOCC3)cc2NC(=O)c2ccccc2OC(F)F)CC1	TRPC4 act 131
